Compound activity as filed in PubChem BioAssay.
STK33 inh = blocks human STK33 kinase activity. Q9BYT3. purified STK33, MBP phosphorylation, ADP-Glo luminescence. inhibition, % at 10 µM. actives 0.073% (n = 320,000);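 active = inhibition at or above 25%, using the most active replicate where run in duplicate; inactive = inhibition below 25%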
INS-1E GSIS act = GLuc luminescence reporter in INS-1E cells, primary screen for activators of glucose-dependent secretion of insulin. INS-1E GLuc reporter insulin secretion, 2-3 h. activation, % at 16.6 µM. actives 0.61% (n = 370,000). AID 743287;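 active = lowest replicate activation of at least 40%, so every replicate reaches that level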;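 also: 0% = median of neutral control wells and 100% = median of IBMX positive control wells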
CDK5 p35 inh = CDK5/p35 (human) kinase inhibition; actives 0.01% (n = 330,000); AID 488839; Recombinant CDK5/p35, ADP-Glo luminescence, 60 min; Q00535+Q15078; inhibition, % at 10 µM;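 active = highest replicate inhibition of at least 50% and at least 75% of replicates reaching 50%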;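 also: plate controls were DMSO neutral control for no effect and GW8510 at 10 µM for full effect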
Target sequence (Q00535 whole entry, looked up): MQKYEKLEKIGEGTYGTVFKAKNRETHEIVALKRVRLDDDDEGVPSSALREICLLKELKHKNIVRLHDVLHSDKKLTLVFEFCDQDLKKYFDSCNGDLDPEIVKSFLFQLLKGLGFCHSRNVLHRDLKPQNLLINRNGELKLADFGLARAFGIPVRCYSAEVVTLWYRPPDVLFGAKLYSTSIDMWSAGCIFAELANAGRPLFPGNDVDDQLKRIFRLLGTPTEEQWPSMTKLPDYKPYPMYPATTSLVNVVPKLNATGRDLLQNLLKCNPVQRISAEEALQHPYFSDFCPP
Target sequence (Q15078 whole entry, looked up): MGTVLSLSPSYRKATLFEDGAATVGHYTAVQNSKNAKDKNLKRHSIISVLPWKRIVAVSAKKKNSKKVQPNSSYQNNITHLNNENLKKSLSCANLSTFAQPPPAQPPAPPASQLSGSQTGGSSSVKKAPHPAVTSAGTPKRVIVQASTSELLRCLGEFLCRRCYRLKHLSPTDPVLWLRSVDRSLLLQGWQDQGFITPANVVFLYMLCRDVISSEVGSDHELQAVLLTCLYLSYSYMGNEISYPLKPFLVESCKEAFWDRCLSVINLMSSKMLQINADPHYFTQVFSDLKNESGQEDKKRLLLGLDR
GSK3B inh = inhibitors of human GSK3beta kinase; GST-GSK3beta kinase, ADP-Glo luminescence, 60 min; stronger effect = lower value; actives 0.038% (n = 300,000); activity score (negative = inhibition), % at 10 µM; P49841;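 active = more than half of replicate wells score below -50%, meaning over 50% inhibition versus plate controls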;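 also: 0% = median DMSO wells and -100% = median GW8510 positive control wells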
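Assay system: GST-fused GSK3beta enzyme, cell-free / Medium: Tris pH 7.5 buffer with MgCl2, DTT, BSA, heparin / Also added: peptide substrate plus 25 µM ATP (final) / Compound: 10 µM single point / Timing: kinase reaction with compound 60 min at room temperature / Detection: ADP-Glo luminescence / Benchmarks: DMSO neutral wells and GW8510 at 20 µM as positive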
GSK3A inh = inhibitors of human GSK-3 alpha kinase; P49840; ADP-Glo luminescence, 60 min; inhibition, % at 10 µM; actives 0.1% (n = 320,000); AID 2650;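 active = more than half of replicates show inhibition above 20%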;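 also: GST-tagged GSK-3 alpha with peptide substrate and 25 µM ATP; 0% = DMSO neutral wells and 100% = GW8510 positive control wells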
Env fusion inh = HIV envelope-mediated fusion inhibition | HeLa-JRFL Env/CEM21 cell fusion, luciferase | inhibition, % at 12.3 µM | actives 1.1% (n = 360,000) | AID 651610;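 active = mean replicate inhibition score of at least 50 and every replicate individually at or above 50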;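 also: 0% = plate neutral controls and 100% = maraviroc near 300 nM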
* marks the source's active call; other numbers are inactive results; · = not tested or not shown; + = active, no number; ! = not active in a repeat; [ ] = another dose, or the depositor's remark. Most compounds without a hit are left out; they make up all but 1.4% or so of the library.

SMILES	STK33 inh	INS-1E GSIS act	CDK5 p35 inh	GSK3B inh	GSK3A inh	Env fusion inh
Cc1ccc(C(C)C)c(OCCNCc2ccccc2)c1	-1	-21	0	·	0	17
Cc1ccc(C(=O)CC(=O)c2cccc(F)c2)c(O)c1	-4	·	0	0	-3	61*
CC[N+]1(C)CCC(O)(/C=C/c2ccccc2)C(C(=O)/C=C/c2ccccc2)C1 (configuration not stated)	·	80*	3	·	·	-62
COc1ccc(S(=O)(=O)N2CCCCCC2)cc1NC(=O)c1c2c(nc3ccccc13)CCN(Cc1ccccc1)C2	0	-40	-2	3	6	65*
C=CCc1ccccc1Oc1cc(OC)nc(N)n1	·	63*	-1	·	·	-19
CSc1nc(N(C)C)nc(N2CC(=O)N(CCNS(=O)(=O)c3ccc(C)cc3)C2=N)n1	-1	40*	1	1	2	13
COc1ccccc1-c1ccc2c(c1)O[C@H](CN(C)S(=O)(=O)c1ccc(C)cc1)[C@H](C)CN([C@@H](C)CO)S2(=O)=O	·	18	·	·	·	43*[16.7 µM]
Cc1noc(C)c1S(=O)(=O)Nc1ccc2c(c1)C(=O)N([C@H](C)CO)C[C@@H](C)[C@H](CN(C)C(=O)CCCN(C)C)OCCCC[C@@H](C)O2	·	25	·	·	·	14[16.7 µM]
CCc1ccc(OCC(=O)NC(=S)Nc2ccc(C(C)=O)cc2)c(Br)c1	-2	8	0	-4	-2	·
C=CCNc1sc(C(=O)C2CC2)c(N)c1C#N	-1	65*	0	·	-3	·
Nc1nc(NCc2ccco2)nc(NCCO)c1[N+](=O)[O-]	0	30	0	-9	36	0
CCN(CC)CC#CCC(C)(c1ccccc1)c1ccccc1	-1	-20	-1	1	-1	65*
O=C(COc1ccccc1)N1CCN(c2ncccn2)CC1	-1	-2	1	-3	-2	16
COCCNc1nc(Oc2ccccc2)c2sccc2n1	·	22	·	·	·	13
O=C(Nc1ccc(C(F)(F)F)cc1)N1[C@@H]2CNC[C@H]1C2c1ccc(/C=C/c2ccccc2)cc1 (some centres not stated)	·	+!	·	·	·	·
CN1C(=O)[C@@](O)(CC(=O)c2ccccc2)c2cc(Br)ccc21	·	7	·	·	·	6
S=C(NCc1ccccc1)N1CCCCC1	-1	-9	0	2	-2	26
C[C@H](C(=O)N(C)C[C@@H]1OCc2ccccc2-c2ccccc2C(=O)N([C@H](C)CO)C[C@@H]1C)c1ccccc1	·	-17	·	·	·	57*[16.7 µM]
CCOc1ccc(/C=C/C2=NNC(=O)CC2)cc1	2	20	2	-4	9	28
O=C(N[C@H]1CC[C@H](CCn2cc(-c3ccccc3)nn2)O[C@H]1CO)c1cnccn1	·	9	·	·	·	5[16.7 µM]
O=C(Nc1ccccc1N1CCOCC1)c1ccc(N2CCOCC2)c([N+](=O)[O-])c1	-1	15	0	5	-2	-6
C[C@H]1CN([C@@H](C)CO)C(=O)c2cc(NS(=O)(=O)c3ccccc3)ccc2O[C@H]1CN(C)S(=O)(=O)c1ccc(F)cc1	·	-13	·	·	·	12[16.7 µM]
C[C@@H]1CN([C@@H](C)CO)C(=O)c2c(c3ccccc3n2C)-c2ccccc2CO[C@@H]1CN(C)C(=O)[C@@H](Cc1ccccc1)N(C)C	·	3	·	·	·	-110[16.7 µM]
O=C(O)CCn1cc(/C=N/O)c(-c2cccc([N+](=O)[O-])c2)n1	8	6	0	-66*	78*	11
Cc1ccc(S(=O)(=O)N(C)C[C@@H]2OCCCC[C@@H](C)Oc3ccc(NC(=O)Nc4ccc(C(F)(F)F)cc4)cc3C(=O)N([C@H](C)CO)C[C@H]2C)cc1	·	14	·	·	·	57*[16.7 µM]
SMILES	STK33 inh	INS-1E GSIS act	CDK5 p35 inh	GSK3B inh	GSK3A inh	Env fusion inh
CC(C(=O)N1CCC(C(N)=O)CC1)N(c1ccc(Oc2ccccc2)cc1)S(C)(=O)=O (configuration not stated)	0	50*	0	-5	-1	-19
CC1(Cc2ccc(Cl)c(Cl)c2)C(=O)Nc2ccc(S(=O)(=O)NC3CCCCC3)cc21 (configuration not stated)	·	-38	·	·	·	57*
COc1cc(S(=O)(=O)N(Cc2cccs2)CC2CCCO2)ccc1-n1cnnn1 (configuration not stated)	0	-6	-3	1	-2	·
CCCNC(=O)C[C@H]1C[C@H]2c3cc(NC(=O)Cc4ccncc4)ccc3O[C@H]2[C@H](CO)O1	·	-4	·	·	·	88*[16.7 µM]
CC(C)CC#Cc1ccc([C@@H]2[C@H]3CN(C(=O)NC4CCCC4)CC(=O)N3[C@H]2CO)cc1	·	4	·	·	·	·
CCOc1ccc(CCNC(=O)COC(=O)c2ccc(Br)o2)cc1OCC	-1	28	0	0	-1	17
CSC1=C(C#N)C(c2ccccc2Cl)C2=C(N1)c1ccccc1C2=O (configuration not stated)	0	·	-2	-3	0	37
CCNC(=O)C[C@H]1CC[C@@H]2[C@H](COC[C@@H](O)CN2Cc2ccncc2)O1	·	-8	·	·	·	-14[16.7 µM]
C[C@H](CO)N1C[C@H](C)[C@H](CN(C)S(=O)(=O)c2cccs2)Oc2ccc(NC(=O)Nc3ccc4c(c3)OCO4)cc2C1=O	·	2	·	·	·	47[16.7 µM]
C[C@@H]1CCCCO[C@H](CN(C)C(=O)C2CCCCC2)[C@@H](C)CN([C@H](C)CO)C(=O)c2cc(NC(=O)Cc3ccccc3)ccc2O1	·	-14	·	·	·	-25[16.7 µM]
COc1ccccc1NC(=O)N1CCCCN2[C@@H](CO)[C@@H](c3ccc(C#CC4CCCC4)cc3)[C@@H]2C1	·	55*	·	·	·	·
CO[C@H]1CN(C)C(=O)c2ccc(NC(=O)C3CCC3)cc2OC[C@H](C)N(C)C[C@@H]1C	·	-24	·	·	·	·
COc1ccc(CN(C)C[C@H]2OCCCC[C@H](C)Oc3ccc(NS(=O)(=O)c4ccccc4)cc3C(=O)N([C@@H](C)CO)C[C@@H]2C)cc1	·	-9	·	·	·	6[16.7 µM]
CN=C1c2ccccc2CN1c1cccc(C(=O)OC)c1	-2	89*	0	-10	1	·
O=C(Nc1cccc(F)c1)N[C@@H]1CC[C@H](CCNS(=O)(=O)c2cccc(Cl)c2)O[C@H]1CO	·	-29	·	·	·	67*[16.7 µM]
CCOc1ccc(C(=O)OCC(=O)NC2CCCC2)cc1OCC	0	41*	0	4	-3	10
Cc1nn(Cc2ccc(Cl)c(Cl)c2)c(C)c1NC(=O)c1cc(-c2ccc3c(c2)OCO3)on1	-2	-29	2	-4	-2	73*
